Shown are actives, neighbours in structure and some others; about 1.6% of the full set was active somewhere.
ABHD5-PLIN5 inh = ABHD5-PLIN5 interaction inhibitors, primary screen, cell lysate, split luciferase complementation, luminescence. Split G. princeps luciferase complementation, 4 h. inhibition, % at 4 µM. actives 0.78% (n = 360,000). AID 602281, 2012;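 active = inhibition above the mean inhibition across every tested compound plus 3 SD, cut at about 22% in these data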;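 also: 0% = DMSO only wells and the 100% control is not disclosed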
Target sequence (Q00G26 whole entry, looked up): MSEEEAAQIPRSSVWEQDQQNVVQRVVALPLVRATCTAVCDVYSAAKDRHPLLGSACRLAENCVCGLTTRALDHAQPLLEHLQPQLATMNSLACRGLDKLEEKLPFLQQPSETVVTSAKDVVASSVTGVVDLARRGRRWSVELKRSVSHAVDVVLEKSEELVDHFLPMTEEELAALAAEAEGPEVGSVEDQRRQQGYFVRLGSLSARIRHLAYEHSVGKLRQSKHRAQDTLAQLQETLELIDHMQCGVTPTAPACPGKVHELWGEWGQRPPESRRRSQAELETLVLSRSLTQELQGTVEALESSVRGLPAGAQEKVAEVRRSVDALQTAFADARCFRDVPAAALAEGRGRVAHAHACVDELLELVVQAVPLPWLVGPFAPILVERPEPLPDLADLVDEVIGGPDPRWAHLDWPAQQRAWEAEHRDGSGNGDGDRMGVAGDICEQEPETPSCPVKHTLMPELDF
Target sequence (Q8WTS1 whole entry, looked up): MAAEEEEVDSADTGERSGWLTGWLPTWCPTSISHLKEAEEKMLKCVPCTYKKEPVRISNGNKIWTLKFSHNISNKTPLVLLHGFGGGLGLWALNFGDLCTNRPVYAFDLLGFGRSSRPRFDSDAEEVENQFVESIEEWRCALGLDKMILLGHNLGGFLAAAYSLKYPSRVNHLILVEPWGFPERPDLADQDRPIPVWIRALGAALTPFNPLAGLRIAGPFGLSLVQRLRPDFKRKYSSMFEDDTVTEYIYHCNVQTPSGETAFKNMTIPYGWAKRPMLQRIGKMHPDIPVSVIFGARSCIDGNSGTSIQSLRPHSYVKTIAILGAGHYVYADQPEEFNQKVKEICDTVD
TLR9-MyD88 inh = inhibitors of TLR9-MyD88 association in cells, primary screen, cell-based, CHO, BLA complementation, fluorescence | Toll-like receptor 9 (Homo sapiens) + Myeloid differentiation primary response protein … | CCF4 FRET ratio | inhibition, % at 4.98 µM | actives 0.21% (n = 340,000);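 active = inhibition above the mean over all tested compounds plus 3 SD, cut at about 21% in these data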;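 also: 0% = DMSO only wells and 100% = clavulanate BLA inhibitor control wells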
NOD2-RIPK2 inh = NOD2-RIPK2 binding disruptors in cells, primary screen, fluorescence, CHO cells, BLA complementation; Receptor-interacting serine/threonine-protein kinase 2 (Homo sapiens), O43353; CCF4 ratio; inhibition, % at 4.98 µM; actives 0.38% (n = 360,000); in the data active = inhibition above about 21%;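 also: 0% = vehicle only and 100% = reference blocker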
TLR4-MyD88 BLA = inhibitors of TLR4-MyD88 association in cells, primary screen, cell-based, HeLa CL3-4, BLA complementation, FRET ratio; HeLa CL3-4 TLR4/MyD88 BLA complementation; inhibition, % at 8.4 µM; actives 0.18% (n = 200,000); AID 861, 2007; in the data active = inhibition above about 25%;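 also: 0% = vehicle and 100% = reference inhibitor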
Dynein transport = inhibitors of GR-EGFP nuclear translocation, primary screen, dynein cargo transport inhibitor project, imaging, high-content, 3617.4 mouse cells. test concentration mostly 20 µM; stimulated with dexamethasone, 1 µM; hits give low values. z-score, hits read low. actives 0.47% (n = 220,000). AID 1381, 2008;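 active = plate z-score of nuclear minus cytoplasmic receptor signal below a set negative limit, without overly bright fluorescence or cell loss, cut at about -3.5 in these data, passing the limit was not always enough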;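 also: z-score of nuclear minus cytoplasmic ring GR-EGFP intensity difference per well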
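Medium: Induction medium lacking tetracycline, stripped serum | Probe or stimulus: 1.0 µM final dexamethasone stimulus | Schedule: 48 h induction, then 1 h compound, then 30 min agonist, 37 °C | Signal: Automated 10x imaging of fixed Hoechst-stained cells | Evaluation: Per-cell GR-EGFP intensity, nucleus versus surrounding cytoplasmic ring, well-averaged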
B2AR ag = beta2AR agonists driving receptor internalization, primary screen, cell-based, FAP fluorogen, flow cytometry; Am2.2-beta2AR cells; response, % (no concentration beside the values); actives 0.43% (n = 340,000);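 active = response above a set limit, near 3 SD of response in nonfluorescent compounds, cut at about 42% in these data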
ABHD5-PLIN5 conf = ABHD5-PLIN5 interaction inhibitors, confirmation, biochemical, luminescence. shares compounds with ABHD5-PLIN5 inh. actives 67% (n = 2,200). inhibition, % at 4 µM. AID 651612, 2012; in the data active = inhibition above about 23%;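 also: 0% = DMSO vehicle wells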
HNF4 counter = HNF4 dimerization inhibitors, counter-screen for ABHD5-PLIN5 interaction inhibitor project, biochemical, split-luciferase complementation, luminescence; inhibition, % at 4 µM; actives 77% (n = 2,200); shares compounds with ABHD5-PLIN5 inh;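 active = mean inhibition across replicate wells exceeding the computed hit threshold, cut at about 13% in these data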;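 also: light from luciferase halves that rejoin when HNF4 fusion proteins dimerize; 0% = DMSO only wells and the 100% control is not given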
The depositor's hits bear a star; . = no result given.

SMILES	ABHD5-PLIN5 inh	TLR9-MyD88 inh	NOD2-RIPK2 inh	TLR4-MyD88 BLA	Dynein transport	B2AR ag	ABHD5-PLIN5 conf	HNF4 counter
Cc1cccnc1NC(=O)c1cccc(NC(=O)CC2SC(N3CCCCC3)=NC2=O)c1 (configuration not stated)	0.7	-8.0	-17.1	.	.	-11.3	.	.
CC1(C)C2CCC(CN=C(N)CSS(=O)(=O)O)C1C2 (configuration not stated)	61.3*	-2.0	-9.7	.	.	.	78.0*	51.6*
CC(NC(=O)/C(C#N)=C/c1ccc(C(=O)O)cc1)c1ccccc1 (configuration not stated)	23.9*	-12.4	-2.5	.	.	-0.6	46.9*	30.3*
CCOC(=O)[C@]12CCC=C1N(Cc1ccc(Cl)cc1Cl)C(=O)[C@H](CC(=O)N1CCCC1)C2	4.0	.	3.1	.	.	.	.	.
CCOc1ccc(C(=O)NC2C(=O)N3C(C(=O)O)=C(COC(C)=O)CSC23)cc1OCC (configuration not stated)	31.9*	-4.3	-1.9	.	.	4.7	10.8	29.2*
CN(Cc1ccc(Cl)c(Cl)c1)C(C(=O)NCc1ccccc1)c1ccc(C(F)(F)F)cc1 (configuration not stated)	-28.9	.	-4.1	.	.	.	.	.
CC1(C(=O)NCc2ccc3c(c2)OCO3)CCN1C(=O)Cc1ccc(Cl)cc1Cl (configuration not stated)	3.2	.	-1.7	.	.	.	.	.
COc1ccc(OC)c(S(=O)(=O)N(C)CC(=O)N2CCOCC2)c1	2.8	-17.5	-9.9	.	.	0.6	.	.
O=C1Nc2ccccc2/C1=C/c1ccccc1F	26.8*	7.5	4.1	.	.	11.3	44.1*	40.6*
COc1ccc2[nH]c(=O)c(C(c3nnnn3C(C)(C)C)N(Cc3ccco3)CC3CCCO3)cc2c1 (configuration not stated)	24.4*	0.9	-8.2	-1.3	-0.248	-0.5	28.3*	71.9*
Cc1ccc(OCCN2CCC2(C)C(=O)NCc2ccc(C(F)(F)F)cc2)cc1 (configuration not stated)	13.5	.	-9.9	.	.	.	.	.
O=C1/C(=C\c2ccco2)NC(=S)N1c1ccccc1	25.0*	-10.3	-14.0	14.1	-0.692	-11.1	30.0*	44.4*
CC1=CC(C)(C)Nc2ccc(OC(=O)CCN3C(=O)c4ccccc4C3=O)cc21	75.0*	1.6	17.5	2.2	-0.501	-27.6	85.6*	90.3*
Cc1ccc(OCC(=O)NNC(=O)c2cc(S(=O)(=O)N(C)C)ccc2N2CCCC2)cc1	-9.5	-11.4	-2.6	.	.	.	.	.
O=C1/C(=N/n2cnnc2)c2ccccc2N1Cc1ccccc1	.	.	.	-1.1	-0.11	.	.	.
Cc1ccc(C2=Nc3ccccc3SC(c3cccc([N+](=O)[O-])c3)C2)cc1 (configuration not stated)	59.5*	-1.4	-4.0	.	-0.0829	3.6	2.6	73.5*
CC(C)NC(=O)c1cc(-c2ccco2)nn1-c1ccc(Cl)cc1	36.1*	1.0	-10.3	-6.5	1.01	5.6	42.0*	59.3*
O=C1NC[C@H](CCCCN2CCN(CCC3CCCCC3)C(=O)C2=O)N(CCc2ccccc2)C1=O	-4.8	.	-3.7	.	.	.	.	.
CN1C/C(=C/c2ccsc2)C(=O)/C(=C/c2ccsc2)C1	56.1*	-5.2	-7.5	-10.9	-1.65	7.5	78.5*	65.6*
COCCNc1nc(Nc2ccc(F)cc2)c2sccc2n1	-0.3	.	-11.4	.	.	.	.	.
O=C(COC(=O)C1(c2ccccc2F)CCCC1)N1CCNC1=O	-3.5	-3.1	-16.2	.	.	-3.3	.	.
O=C(Nc1ccc2c(c1)OCCO2)C(c1ccccc1F)n1c(=O)c(-c2ccco2)nc2ccccc21 (configuration not stated)	26.3*	.	3.8	.	.	.	32.0*	10.3
CC(=O)Nc1cccc(-c2csc(C(O)c3ccc(F)c(F)c3)n2)c1 (configuration not stated)	1.6	.	5.3	.	.	.	.	.
CCCCC(=O)NC(c1cccc([N+](=O)[O-])c1)c1ccc2cccnc2c1O (configuration not stated)	33.4*	8.3	-1.3	.	.	6.2	28.8*	-1.8
Cc1oc(-c2ccc(Cl)cc2)cc1-c1nn2c(-c3ccoc3C)nnc2s1	24.4*	0.2	-16.9	-2.4	-2.13	10.9	12.8	17.3*
SMILES	ABHD5-PLIN5 inh	TLR9-MyD88 inh	NOD2-RIPK2 inh	TLR4-MyD88 BLA	Dynein transport	B2AR ag	ABHD5-PLIN5 conf	HNF4 counter
O=C(c1cc(C2CCCCN2S(=O)(=O)c2cccs2)on1)N1CCOCC1 (configuration not stated)	2.0	.	-2.0	.	.	.	.	.
O=C(NC1CCCCC1)C(c1ccc(C(F)(F)F)cc1)n1c(=O)c(-c2ccco2)nc2ccccc21 (configuration not stated)	84.5*	.	-14.3	.	.	.	90.5*	12.5*
Oc1ccc(N=Nc2ccccc2)o1	40.6*	-3.6	-9.6	.	.	8.0	65.7*	68.4*
C[C@H]1CN([C@@H](C)CO)C(=O)CCCn2cc(nn2)CO[C@@H]1CN(C)C(=O)c1ccncc1	6.5	-0.6	-5.2	.	.	.	.	.
COc1cc(C2/C(=C(\O)c3ccc4c(c3)OCCO4)C(=O)C(=O)N2Cc2ccco2)cc(OC)c1OC (configuration not stated)	28.7*	-5.2	-1.2	.	.	1.8	2.8	5.3
Clc1nssc1=Nc1ccc(Br)cc1	23.6*	0.9	-2.3	2.3	-0.818	5.0	22.5*	70.6*
O=C(CN1CCOCC1)Nc1ccc2c(c1)CCC2	-4.2	3.0	8.6	.	-0.288	17.5	.	.
CCOC(=O)C1CCCN(C(=O)c2cc(-c3ccco3)nc3ccccc23)C1 (configuration not stated)	4.6	-6.2	9.9	.	.	-8.5	.	.
O=C(N(c1ccccc1)c1ccccc1)N(c1ccccc1)c1ccccc1	3.0	.	-2.8	.	-0.618	-3.0	.	.
COc1cc2[nH]c(C(=O)Nc3ccc(F)cc3)cc2c(OC)c1OC	-1.9	-1.8	-0.3	.	.	3.4	.	.
CCN(c1ccccc1C)S(=O)(=O)c1cc2c3c(c1)CCC(=O)N3CCC2	0.4	5.8	-0.3	.	.	-0.5	.	.
O=C1C=C(N2CCOCC2)CCC1	26.9*	-2.0	-8.5	.	.	-1.1	3.6	3.5
CCC(C(=O)Nc1c(C)cccc1C)n1c(-c2ccc(-c3ccccc3)cc2)nc2ccccc21 (configuration not stated)	-1.6	.	-10.2	.	.	.	.	.
CCCCC[C@H](O)/C=C/C1C(=O)C=C[C@H]1C/C=C\CCCC(=O)OC (some centres not stated)	36.2*	2.3	4.8	.	.	9.5	45.4*	61.3*

Compound activity: PubChem, several laboratories
